High-throughput results: PubChem BioAssay, several laboratories
Shown are actives, neighbours in structure and some others; about 4.5% of the full set was active somewhere.
MDM2 E3 inh = MDM2-luciferase reporter signal enhancers, primary screen, MDM2 E3 ligase inhibitor project, cell-based, luminescence, 1536-well; cell-based MDM2 ubiquitination luciferase reporter, 2 h; 0 = plate control, 100 = twice control, blank-subtracted; signal enhancement, % at 5 µM; hit rate 0.11% among 210,000; AID 1230, 2008;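 active means signal enhancement of 30% or more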;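 further: luminescence tracks abundance of the self-degrading MDM2-luciferase fusion protein; higher signal means inhibition of MDM2 E3 ligase activity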
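Material: Stable MDM2–luciferase fusion reporter cells | Amount: 2000 cells seeded into each well | Dosing: One concentration, 5 µM, with 0.2% DMSO | Incubation: 4 h cell settling then 2 h compound exposure, 37 °C | Measured by: Luciferase luminescence | Read-out basis: % enhancement relative to plate controls after blank subtraction | Benchmarks: Control and blank well means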
PERK inhibitor = block of dimerizer-induced PERK translation repression, primary screen, PERK inhibitor project, CHO PERK-DD cells, SEAP luminescence, HTS; hit rate 0.17% among 220,000; AID 1416, 2008; inhibition, % at 5.6 µM; CHO PERK-DD fusion, SEAP luminescence translation reporter;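 active means inhibition above the mean inhibition of all tested compounds plus 3 SD, set separately per screening campaign, cut at about 2.9% in these data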;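 further: PERK kinase domain activated by AP20187 dimerizer at 100 nM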
AHR act = AHR activators, primary screen, cell-based, luminescence, luciferase reporter, human; Aryl hydrocarbon receptor (Homo sapiens), P35869; AHR-responsive luciferase reporter cells; activation, % at 5 µM; hit rate 2.5% among 320,000; AID 2796, 2010; in the data active means activation above about 47%
Target sequence (P35869 whole entry, looked up): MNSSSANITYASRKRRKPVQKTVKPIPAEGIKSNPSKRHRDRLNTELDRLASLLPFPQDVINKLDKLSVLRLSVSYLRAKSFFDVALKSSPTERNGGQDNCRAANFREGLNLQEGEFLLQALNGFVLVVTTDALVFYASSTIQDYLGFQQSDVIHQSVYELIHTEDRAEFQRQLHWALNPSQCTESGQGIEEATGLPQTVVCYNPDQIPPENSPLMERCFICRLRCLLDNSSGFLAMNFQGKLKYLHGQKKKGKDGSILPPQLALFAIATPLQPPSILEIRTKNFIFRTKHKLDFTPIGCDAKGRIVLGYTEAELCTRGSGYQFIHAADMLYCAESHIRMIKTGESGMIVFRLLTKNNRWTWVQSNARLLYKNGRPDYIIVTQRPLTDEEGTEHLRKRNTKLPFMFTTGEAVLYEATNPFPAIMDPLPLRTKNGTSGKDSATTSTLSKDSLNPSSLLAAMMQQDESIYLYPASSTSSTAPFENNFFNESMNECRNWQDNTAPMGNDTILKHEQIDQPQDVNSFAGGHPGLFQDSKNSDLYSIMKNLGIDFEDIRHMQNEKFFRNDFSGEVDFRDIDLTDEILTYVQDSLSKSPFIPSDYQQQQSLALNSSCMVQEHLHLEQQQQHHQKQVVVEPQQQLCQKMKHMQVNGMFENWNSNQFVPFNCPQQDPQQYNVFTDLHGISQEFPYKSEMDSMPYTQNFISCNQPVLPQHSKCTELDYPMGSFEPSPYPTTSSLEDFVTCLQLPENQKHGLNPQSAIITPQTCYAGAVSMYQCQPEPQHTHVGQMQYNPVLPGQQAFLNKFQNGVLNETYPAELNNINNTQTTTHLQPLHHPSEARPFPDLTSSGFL
APP 5'UTR act = activators of APP 5'UTR luciferase reporter, primary screen, SH-SY5Y cells. SH-SY5Y APP 5'UTR luciferase reporter, luminescence; zero percent = DMSO vehicle wells. AID 1276, 2008. activation, % at 2 µM. hit rate 1% among 190,000;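 active means activation above a set limit, based on mean plus 3 SD of controls, cut at about 140% in these data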
NF-kB neuron act = activators of NF-kB expression in neurons, primary screen, cell-based, HTS; hit rate 1.6% among 190,000; AID 1239, 2008; human neuronal cells, NF-kB reporter expression; stronger effect = higher value; fold change at 12.5 µM; in the data active means fold change above about 3.3
STAT1 activator = STAT1 signaling activators, primary screen, cell-based, HTS, luciferase reporter. NIH 3T3 STAT1-luciferase reporter, IFN-gamma, luminescence; 100% = IFN-gamma alone, no compound. activation (% of control), % at 5.5 µM. hit rate 2.6% among 200,000;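 active means activation above the screen-wide mean activation plus 3 SD, cut at about 130% in these data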
Each line names hits and unclear results; the compound was inactive in the other large screens.

O=C(/C=C/Nc1ccc([N+](=O)[O-])cc1)c1ccc(Br)cc1	none
CC1Cc2ccccc2N1C(=O)COC(=O)/C=C/c1ccc(F)cc1 (stereo not drawn)	none (no result: MDM2 E3 inh, PERK inhibitor, APP 5'UTR act, NF-kB neuron act, STAT1 activator)
CSC1=N/C(=C/c2cccnc2)C(=O)N1Cc1ccccc1	none (no result: APP 5'UTR act, NF-kB neuron act, STAT1 activator)
CCn1c(SCC(=O)N/N=C(\C)c2ccncc2)nnc1-c1ccc(C)cc1	none (no result: APP 5'UTR act, NF-kB neuron act, STAT1 activator)
Nc1cccc2c1C(=O)N(c1ccccc1)C2=O	AHR act 49 (no result: MDM2 E3 inh, PERK inhibitor, APP 5'UTR act, NF-kB neuron act, STAT1 activator)
Cc1ccc2cccc(OCc3ccc(Br)cc3)c2n1	AHR act 73 (no result: MDM2 E3 inh, PERK inhibitor, APP 5'UTR act, NF-kB neuron act, STAT1 activator)
Oc1oc(-c2ccccc2)nc1C=NCc1ccncc1	AHR act 69.6
CCCCC(=O)Nc1ccc(N2CCCC2)cc1	none (no result: MDM2 E3 inh, NF-kB neuron act)
C/C(=N/NC(=O)c1cnccn1)c1cccs1	STAT1 activator 135.1
CC(C)CC(=O)Nc1ccc2oc(-c3cccnc3)nc2c1	none
Clc1ccc(Cn2ccc(-c3ccc4c(c3)OCO4)n2)cc1Cl	AHR act 51.0
COc1ccc(NC(=O)Nc2nnc(-c3ccco3)s2)cc1	AHR act 64.4 (no result: MDM2 E3 inh, APP 5'UTR act, NF-kB neuron act, STAT1 activator)
COc1ccccc1/C=C/C=N/NC(=O)CCn1nnc2ccccc21	AHR act 66.4
NNC(=O)COc1ccc2oc3c(c2c1)CCCC3	AHR act 68.5 (no result: MDM2 E3 inh, PERK inhibitor, APP 5'UTR act, NF-kB neuron act, STAT1 activator)
O=C(CSC(=S)N1CCSCC1)c1ccc(Cl)cc1	APP 5'UTR act 151, NF-kB neuron act 5.2, STAT1 activator 129
CC1CCCN(c2ccc3nc4ccccc4c(=O)n3n2)C1 (stereo not drawn)	APP 5'UTR act 175
C/C(=N\NC(=O)c1ccccn1)c1ccc(C(=O)O)s1	STAT1 activator 132.9
O=C(Nc1ccnn1C1CCN(Cc2ccc(O)c(Cl)c2)CC1)C1CCCC1	none (no result: MDM2 E3 inh, PERK inhibitor, APP 5'UTR act, NF-kB neuron act, STAT1 activator)
Brc1ccc2c(c1)C(c1cccs1)=NNC(c1cccnc1)=N2	AHR act 92
COc1ccccc1-c1nc(C#N)c(N2CCN(c3ccccc3)CC2)o1	none
Cc1cc(C)nc(/N=C(\N)N2CCc3ccccc32)n1	AHR act 54.2
Brc1ccc(-c2noc3c2-c2nc(C4CCCCC4)sc2CC3)cc1	none (no result: MDM2 E3 inh, PERK inhibitor, APP 5'UTR act, NF-kB neuron act, STAT1 activator)
O=C(CSc1nncc2ccccc12)Nc1ccccc1	none (no result: MDM2 E3 inh, PERK inhibitor, APP 5'UTR act, NF-kB neuron act, STAT1 activator)
Cc1cc(C)nc(/N=C(\N)N2CCCCCC2)n1	none
Cc1sc2nc(CSCC(=O)Nc3ccccc3C#N)[nH]c(=O)c2c1C	AHR act 70
Cc1ccc(Nc2nc(-c3ccc(S(=O)(=O)N4CCOCC4)cc3)cs2)cc1Cl	none
Cc1ccc(C)c(C(=O)COC(=O)C2CCN(c3ccc(C(F)(F)F)cn3)CC2)c1	none (no result: MDM2 E3 inh, PERK inhibitor, APP 5'UTR act, NF-kB neuron act, STAT1 activator)
CCOC(=O)COn1c(=O)c(-c2cc3ccccc3o2)[n+]([O-])c2ccccc21	AHR act 62, STAT1 activator 142
FC(F)(F)c1cc(-c2ccco2)nc(N2CCN(Cc3ccccc3)CC2)n1	none
Cc1ccc(CN2CC(C(=O)Nc3ccc(S(=O)(=O)N4CCCCC4)cc3)CC2=O)cc1 (stereo not drawn)	none (no result: MDM2 E3 inh, PERK inhibitor, APP 5'UTR act, NF-kB neuron act, STAT1 activator)
CC(C)c1ccc2oc(-c3ccc(N)cc3)nc2c1	NF-kB neuron act 3.4
Cc1cccc(C)c1NC(=O)CN(C)CC(=O)Nc1cc(Cl)ccc1C#N	none
NC(=O)c1cc([N+](=O)[O-])ccc1NCc1cccnc1	none
N/C(=N\OC(=O)CCCOc1ccc(Cl)cc1Cl)c1ccncc1	none
NC(=O)c1ccccc1N/C=C/C(=O)c1ccc(Cl)cc1Cl	APP 5'UTR act 174, NF-kB neuron act 5.9 (no result: AHR act)
Cc1c(C(=O)NCc2ccoc2)oc2ccc3c(c12)C(=O)CC(C)(C)O3	NF-kB neuron act 3.9, STAT1 activator 146
O=C(Nc1ccc(S(=O)(=O)N2CCOCC2)cc1)c1cccnc1	none (no result: APP 5'UTR act, NF-kB neuron act, STAT1 activator)
O=C(O)/C=C/c1ccccc1[N+](=O)[O-]	none (no result: APP 5'UTR act, NF-kB neuron act, STAT1 activator)
CC(C)c1ccc2oc(-c3ccc(NC(=O)c4ncn[nH]4)cc3)nc2c1	STAT1 activator 136
